Laboratory results taken from ChEMBL document CHEMBL2157875, “Design, synthesis and in vitro evaluation of a series of α-substituted phenylpropanoic acid PPARγ agonists to further investigate the stereochemistry-activity relationship” (Bioorg Med Chem, 2012).
pEC50: −log10 of the molar value.

How the values were obtained:
Type in all cases: cell-based
[1] = target: T1, Peroxisome proliferator-activated receptor gamma (Homo sapiens, UniProt P37231); experiment: Transactivation of human PPARgamma expressed in human HEK293 cells after 16 to 20 hrs by dual luciferase beta-galactosidase reporter gene assay
T1 sequence (P37231 whole entry): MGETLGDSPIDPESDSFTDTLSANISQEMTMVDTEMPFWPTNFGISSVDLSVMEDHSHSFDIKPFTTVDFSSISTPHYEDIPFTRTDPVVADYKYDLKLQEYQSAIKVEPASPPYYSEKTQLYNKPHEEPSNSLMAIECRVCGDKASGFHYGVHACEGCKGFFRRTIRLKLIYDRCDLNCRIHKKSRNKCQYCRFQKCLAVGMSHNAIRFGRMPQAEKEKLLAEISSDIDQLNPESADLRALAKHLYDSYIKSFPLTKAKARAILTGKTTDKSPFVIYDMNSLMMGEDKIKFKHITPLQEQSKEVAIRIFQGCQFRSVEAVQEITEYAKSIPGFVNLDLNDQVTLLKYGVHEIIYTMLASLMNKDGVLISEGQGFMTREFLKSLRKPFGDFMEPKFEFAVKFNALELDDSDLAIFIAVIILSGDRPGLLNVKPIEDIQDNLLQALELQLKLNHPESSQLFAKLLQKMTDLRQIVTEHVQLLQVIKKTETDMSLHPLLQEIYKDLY
Method in brief: (§1)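 HEK293 cells were grown in DMEM with 5% FBS and antibiotic-antimycotic at 37 °C in 5% CO2. They were co-transfected by calcium phosphate with 50 ng reporter, 20 ng pCMX-β-galactosidase and 15 ng of each receptor plasmid, made up to 150 ng with pGEM carrier. Ligands were added 8 h later and cells harvested about 16–20 h after. Luciferase was normalized to β-galactosidase; means of triplicates.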

[2] = target: PPAR delta/gamma (Homo sapiens) (UniProt P37231+Q03181); experiment: Selectivity ratio of EC50 for human PPARdelta expressed in human HEK293 cells to EC50 for human PPARgamma expressed in human HEK293 cells
HEK293 = experiment: Selectivity ratio of EC50 for human PPARalpha expressed in human HEK293 cells to EC50 for human PPARgamma expressed in human HEK293 cells
[3] = target: T2, Peroxisome proliferator-activated receptor gamma (Homo sapiens) (UniProt P37231); experiment: Transactivation of human PPARgamma expressed in human HEK293 cells assessed as concentration required for maximum activity after 16 to 20 hrs by dual luciferase beta-galactosidase reporter gene assay; method in brief: as §1
T2 sequence (whole entry): T1 sequence (P37231 whole entry)

[4] = target: T3, Peroxisome proliferator-activated receptor alpha (Homo sapiens, UniProt Q07869); experiment: Transactivation of human PPARalpha expressed in human HEK293 cells after 16 to 20 hrs by dual luciferase beta-galactosidase reporter gene assay; method in brief: as §1
T3 sequence (Q07869 whole entry): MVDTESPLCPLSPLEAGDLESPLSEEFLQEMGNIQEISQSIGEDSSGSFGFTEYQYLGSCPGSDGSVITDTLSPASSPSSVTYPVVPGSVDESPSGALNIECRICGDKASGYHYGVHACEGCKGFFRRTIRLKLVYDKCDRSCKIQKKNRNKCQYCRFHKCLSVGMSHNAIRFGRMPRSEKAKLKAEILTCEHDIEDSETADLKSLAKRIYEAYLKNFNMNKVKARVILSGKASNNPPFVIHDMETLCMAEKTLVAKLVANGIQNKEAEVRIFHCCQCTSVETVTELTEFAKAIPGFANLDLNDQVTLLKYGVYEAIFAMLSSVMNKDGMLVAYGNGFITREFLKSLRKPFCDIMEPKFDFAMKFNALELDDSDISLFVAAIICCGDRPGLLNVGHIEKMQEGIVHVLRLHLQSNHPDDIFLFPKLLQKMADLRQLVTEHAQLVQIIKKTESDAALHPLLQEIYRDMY

[5] = target: T4, Peroxisome proliferator-activated receptor delta (Homo sapiens, UniProt Q03181); experiment: Transactivation of human PPARdelta expressed in human HEK293 cells after 16 to 20 hrs by dual luciferase beta-galactosidase reporter gene assay
T4 sequence (Q03181 whole entry): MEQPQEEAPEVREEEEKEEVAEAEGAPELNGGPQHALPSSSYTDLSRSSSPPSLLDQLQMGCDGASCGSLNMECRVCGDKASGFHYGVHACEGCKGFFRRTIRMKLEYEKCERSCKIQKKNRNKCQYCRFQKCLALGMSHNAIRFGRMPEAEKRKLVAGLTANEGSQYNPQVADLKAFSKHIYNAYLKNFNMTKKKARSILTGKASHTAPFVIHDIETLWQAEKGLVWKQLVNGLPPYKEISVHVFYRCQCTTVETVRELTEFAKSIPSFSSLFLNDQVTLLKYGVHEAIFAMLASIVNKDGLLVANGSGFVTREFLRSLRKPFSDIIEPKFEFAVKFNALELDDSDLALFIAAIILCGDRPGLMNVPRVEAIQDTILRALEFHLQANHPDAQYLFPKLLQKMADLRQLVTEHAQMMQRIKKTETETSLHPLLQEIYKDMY
Method in brief: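 HEK293 cells grown in DMEM with 5% FBS and antibiotic-antimycotic at 37 °C, 5% CO₂. Calcium phosphate cotransfection per well of 50 ng reporter, 20 ng pCMX-β-galactosidase, 15 ng receptor expression plasmid, pGEM carrier to 150 ng. Ligands added 8 h post-transfection, cells harvested ~16–20 h later. Luciferase normalised to β-galactosidase; means of triplicates.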

Compound	pEC50 [1]	Ratio EC50 [2]	Activity [3] [µM]	pEC50 [4]	pEC50 [5]	Ratio EC50 (HEK293)
CCCOc1ccc(C[C@H](CC)C(=O)O)cc1CNC(=O)c1ccc(C23CC4CC(CC(C4)C2)C3)cc1	–	–	–	–	6.89	–
CCCOc1ccc(C[C@@H](CCc2ccccc2)C(=O)O)cc1CNC(=O)c1ccc(C23CC4CC(CC(C4)C2)C3)cc1	7.47	50	1	5.75	–	50

Continued, in another order:

pEC50 [1]	Ratio EC50 [2]	Activity [3] [µM]	pEC50 [4]	pEC50 [5]	Compound	Ratio EC50 (HEK293)
7.92	240	1	–	–	CCCOc1ccc(C[C@@H](CC2CCCCC2)C(=O)O)cc1CNC(=O)c1ccc(C23CC4CC(CC(C4)C2)C3)cc1	240
8.04	50	0.05	6.11	–	CCCOc1ccc(C[C@H](CCc2ccccc2)C(=O)O)cc1CNC(=O)c1ccc(C23CC4CC(CC(C4)C2)C3)cc1	50
7.66	240	1	–	–	CCCOc1ccc(C[C@H](CC2CCCCC2)C(=O)O)cc1CNC(=O)c1ccc(C23CC4CC(CC(C4)C2)C3)cc1	240
